Several values for one entry are separate records, joined by “and”; a condition that tells them apart may be missing. Identical values can stand only once.
Legend:
Mus musculus [1] = test: Tested in vivo for the effective dose administered orally in mouse hypothermia assay; assay type: functional; conditions: po
Procedure, shortened: (§1)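 Charles River CF-1 mice (18-22 g, 4 per dose), housed individually 20 min before testing. Rectal temperature taken before dosing and 20 min after (sc 0.1 mL; oral 0.2 mL by gavage needle). A drop of ≥2 °F counted as positive. Doses started at 30 mg/kg and fell by half-log until 0/4 responded.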

Mus musculus [2] = test: Tested in vivo for the maximum temperature decrease in mouse hypothermia assay.; assay type: functional
Procedure, shortened: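 CF-1 mice (18-22 g, 4 per dose), dosed sc or orally. Rectal temperature measured before dosing and 20 min after. The mean maximum temperature drop (°F) at 20 min after any dose is recorded as an efficacy index.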

Mus musculus [3] = test: In vivo effective dose administered subcutaneously in mouse hypothermia assay.; assay type: functional; conditions: sc; procedure, shortened: as §1
Mus musculus [4] = test: In vivo effective dose administered orally in mouse hypothermia assay (approximate ED50).; assay type: functional; conditions: po; procedure, shortened: as §1
Mus musculus [5] = test: Behavioral time in mouse isolation-induced aggression assay 0.3 umol/kg administered intraperitoneally; assay type: functional
Procedure, shortened: (§2)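 Isolated male CF-1 resident mice, housed singly ≥1 month and weighing 28-30 g at testing, were dosed ip or orally in 0.25% methylcellulose or 0.1% citric acid. Dosing was blind, 6 per group (n=12 vehicle). After 30 min an untreated group-housed intruder was introduced. Latency to fighting was recorded, capped at 600 s. Residents rested ≥3 days before reuse. Wilcoxon rank sum.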

Mus musculus [6] = test: Behavioral time in mouse face to face assay at 3.0 umol/kg administered subcutaneously; assay type: functional
Procedure, shortened: (§3)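 Male CF-1 mice (19-29 g), 8 pairs per dose, dosed sc, ip or orally in 0.25% methylcellulose or 0.1% citric acid. Pairs from the same home cage are held together for 30 min. Pairs from different cages are then placed in a small litter-floored cage, and face-to-face interaction is timed visually for 3 min. Comparison with the daily control by two-tailed Wilcoxon rank sum, p<0.05.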

Mus musculus [7] = test: Behavioral time in mouse isolation-induced aggression assay at 3.0 umol/kg administered intraperitoneally (*P<0.05); assay type: functional; procedure, shortened: as §2
Mus musculus [8] = test: Behavioral time in mouse isolation-induced aggression assay 0 umol/kg administered intraperitoneally; assay type: functional; procedure, shortened: as §2
Rattus norvegicus [9] = test: Effect on the synthesis rate of dopamine (DOPA) accumulation at the dose of 3.0 umol/kg in the rat ventral limbic brain region; assay type: functional, Limbic system
Procedure, shortened: (§4)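 Male Sprague-Dawley rats were given test drug or vehicle sc at time zero, then NSD 1015 (100 mg/kg ip) 15 min later. DOPA and 5-HTP were measured electrochemically by peak integration. Results are expressed as percent change from NSD 1015 plus saline controls. Groups of 6 vs control 6, unpaired t test.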

Felis catus [10] = test: Maximum decrease on arterial blood pressure at 1 mg/kg; assay type: functional
Procedure, shortened: (§5)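 Adult cats (2.5-4.0 kg) anesthetized with ketamine 11 mg/kg im, then chloralose 80 mg/kg iv. Femoral artery cannulated for blood pressure, femoral vein for drug. Ventilated, paralyzed with gallamine 4 mg/kg iv, rectal temperature held at 37-38 °C. Cumulative iv doses given at 20-min intervals. Maximum decrease reported following a 1 mg/kg iv dose.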

Felis catus [11] = organism: Felis catus; test: Maximum decrease observed; assay type: functional; parameters: unit not given here
Mus musculus [12] = test: Behavioral time in mouse face to face assay at 30 umol/kg administered subcutaneously; assay type: functional; procedure, shortened: as §3
Rattus norvegicus [13] = test: Effect on the synthesis rate of 5 HTP accumulation at the dose 0.3 umol/kg in the rat ventral limbic brain region; assay type: functional, Limbic system; procedure, shortened: as §4
Felis catus [14] = test: (§6) Dose on arterial blood pressure (BP) in anesthetized cat; assay type: functional
Mus musculus [15] = test: Behavioral time in mouse isolation-induced aggression assay at 0 umol/kg administered intraperitoneally; assay type: functional; procedure, shortened: as §2
Mus musculus [16] = test: Behavioral time in mouse isolation-induced aggression behavioral assay at 30 umol/kg administered intraperitoneally (*P<0.05); assay type: functional; procedure, shortened: as §2
Rattus norvegicus [17] = test: Effect on the synthesis rate of 5 HTP accumulation at the dose of 3.0 umol/kg in the rat ventral limbic brain region (*P<0.05); assay type: functional, Limbic system; procedure, shortened: as §4
Felis catus [18] = organism: Felis catus; test: Dose at which the SND has been reduced to 50% of the pretreatment value; assay type: functional
Procedure, shortened: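 Adult cats (2.5-4.0 kg), ketamine 11 mg/kg im then chloralose 80 mg/kg iv, ventilated, gallamine-paralyzed, rectal temperature 37-38 °C. Sympathetic nerve discharge quantified by cumulative integration. Cumulative iv doses were given at 20-min intervals. Value is the dose reducing discharge to 50% of pretreatment.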

Mus musculus [19] = test: Behavioral time in mouse face to face assay at 30 umol/kg administered subcutaneously (*P<0.05); assay type: functional; procedure, shortened: as §3
Mus musculus [20] = test: Behavioral time in mouse isolation-induced aggression behavioral assay at 9.1 umol/kg administered intraperitoneally (*P<0.05); assay type: functional; procedure, shortened: as §2
Mus musculus [21] = test: Behavioral time in mouse face to face assay at dose of 0 umol/kg administered; assay type: functional; procedure, shortened: as §3
Rattus norvegicus [22] = test: Effect on the synthesis rate of dopamine (DOPA) accumulation at the dose of 0.3 umol/kg in the rat ventral limbic brain region; assay type: functional, Limbic system; procedure, shortened: as §4
Mus musculus [23] = test: Behavioral time in mouse isolation-induced aggression assay at 0.9 umol/kg administered intraperitoneally; assay type: functional; procedure, shortened: as §2
Mus musculus [24] = test: Behavioral time in mouse isolation-induced aggression assay at 3.4 umol/kg administered intraperitoneally; assay type: functional
Procedure, shortened: (§7)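 Male CF-1 mice. Residents were isolated singly for at least 1 month; group-housed intruders were kept 4-6/cage. Mice weighed 28-30 g at first test. Residents got drug ip or orally in 0.25% methylcellulose or 0.1% citric acid 30 min before an untreated intruder was introduced. Latency to fighting was recorded, capped at 600 s. Dosing was blind, 6/group (vehicle n = 12), Wilcoxon rank sum.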

Mus musculus [25] = test: Behavioral time in mouse face to face assay at 3.4 umol/kg administered subcutaneously; assay type: functional
Procedure, shortened: (§8)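 Male CF-1 mice (Charles River, 19-29 g), 8 pairs per dose, dosed sc, ip or orally in 0.25% methylcellulose or 0.1% citric acid; 30 min absorption housed with familiar partner. Pairs from different home cages placed in small litter-floored cage; face-to-face interaction duration scored visually for 3 min. Wilcoxon rank sum (two-tailed) vs daily control, p < 0.05.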

Felis catus [26] = test: as §6; assay type: functional; procedure, shortened: as §5; remark: listed apart in the source
Rattus norvegicus [27] = test: Effect on the synthesis rate of 5 HTP accumulation at the dose of 3.4 umol/kg in the rat ventral limbic brain region; assay type: functional, Limbic system
Procedure, shortened: (§9)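 Male Sprague-Dawley rats dosed sc with drug or vehicle at time zero. NSD 1015 (100 mg/kg ip) given 15 min later to block aromatic decarboxylase. Brain DOPA and 5-HTP measured by electrochemical detection with peak integration. Expressed as percent change from NSD 1015 plus saline controls. Control and test groups N = 6 each, compared by unpaired t test.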

Mus musculus [28] = test: Behavioral time in mouse isolation-induced aggression assay at 34 umol/kg administered intraperitoneally; assay type: functional; procedure, shortened: as §7
Rattus norvegicus [29] = test: Effect on the synthesis rate of dopamine (DOPA) accumulation at the dose of 3.4 umol/kg in the rat ventral limbic brain region; assay type: functional, Limbic system; procedure, shortened: as §9
Mus musculus [30] = test: Behavioral time in mouse face to face assay at 34 umol/kg administered subcutaneously; assay type: functional; procedure, shortened: as §8
Mus musculus [31] = test: Behavioral time in mouse isolation-induced aggression assay at 10 umol/kg administered intraperitoneally; assay type: functional; procedure, shortened: as §7
Mus musculus [32] = test: Behavioral time in mouse face to face assay at 0 umol/kg administered subcutaneously; assay type: functional; procedure, shortened: as §8
Mus musculus [33] = test: Behavioral time in mouse face to face assay at 0.3 umol/kg administered subcutaneously; assay type: functional; procedure, shortened: as §8
Mus musculus [34] = test: Behavioral time in mouse face to face assay at 0 umol/kg administered perorally; assay type: functional; procedure, shortened: as §8
Mus musculus [35] = test: Behavioral time in mouse face to face assay at 0.3 umol/kg administered perorally; assay type: functional; procedure, shortened: as §8
Rattus norvegicus [36] = test: Effect on the synthesis rate of 5 HTP accumulation at the dose of 9.7 umol/kg in the rat ventral limbic brain region; assay type: functional, Limbic system; procedure, shortened: as §9
Rattus norvegicus [37] = test: Effect on the synthesis rate of dopamine (DOPA) accumulation at the dose of 9.7 umol/kg in the rat ventral limbic brain region; assay type: functional, Limbic system; procedure, shortened: as §9
Felis catus [38] = test: Effect on arterial blood pressure (BP) in anesthetized cat; assay type: functional; procedure, shortened: as §5

| Compound | ED50 (Mus musculus [1]) [µmol/kg] | TMP.decrease (Mus musculus [2]) | ED50 (Mus musculus [3]) [µmol/kg] | Max decrease (Felis catus [10]) | Max decrease (Felis catus [11]) | ED50 (Felis catus [18]) [µmol/kg] | further results |
| --- | --- | --- | --- | --- | --- | --- | --- |
| CCC[C@H]1c2c(O)cccc2CC[C@H]1N(CCC)CCC | > 92 | 6.9 degrees F | 9.5 |  |  |  |  |
| COc1cccc2c1[C@H](CC1CC1)[C@H](NCC1CC1)CC2 |  | 6.8 degrees F | 23 |  |  |  | ED50 (Mus musculus [4]): > 93 µmol/kg |
| CCCN[C@@H]1CCc2cccc(OC)c2[C@@H]1CCC | > 101 | 6.5 degrees F | 14 |  |  |  |  |
| CCCN(CCC)C1CCc2cccc(O)c2C1 (stereo not drawn) [8-OH-DPAT] | 9.7 | 7.2 degrees F and 7.5 degrees F | 1 | 57 | 2 | 0.03 | Time (Mus musculus [5]): 11 s; Time (Mus musculus [6]): 1.6 s; Time (Mus musculus [7]): 310 s; Time (Mus musculus [8]): 6 s; Change (Rattus norvegicus [9]): 3.2%; Time (Mus musculus [12]): 5 s; Change (Rattus norvegicus [13]): -37%; BP (ED50) (Felis catus [14]): 66%; Time (Mus musculus [15]): 177 s; Time (Mus musculus [16]): 351 s; Change (Rattus norvegicus [17]): -48%; Time (Mus musculus [19]): 4.4 s; Time (Mus musculus [20]): 437 s; Time (Mus musculus [21]): 1.1 s; Change (Rattus norvegicus [22]): 16%; Time (Mus musculus [23]): 20 s |
| C=CCN[C@@H]1CCc2cccc(OC)c2[C@@H]1CC=C | 44 | 9.8 degrees F and 6.6 degrees F | 7.9 | 58 | 18 | 0.54 | Time (Mus musculus [24]): 45 s; Time (Mus musculus [25]): 1.4 s; BP (Felis catus [26]): 70%; Change (Rattus norvegicus [27]): -60%; Time (Mus musculus [28]): 290 s; Change (Rattus norvegicus [29]): -21%; Time (Mus musculus [30]): 4.3 s; Time (Mus musculus [31]): 130 s; Time (Mus musculus [32]): 1.1 s; Time (Mus musculus [33]): 0.9 s |
| C=CC[C@H]1c2c(cccc2OC)CC[C@H]1NCC1CC1 | 134 |  | 18 | 58 | 10 | 0.27 | BP (Felis catus [26]): 65% |
| CCCN[C@@H]1CCc2cccc(OC)c2[C@H]1CC1CC1 | 99 |  | 13 |  |  |  | Time (Mus musculus [34]): 2 s and 5 s; Time (Mus musculus [35]): 1.5 s; Change (Rattus norvegicus [36]): -43.7%; Change (Rattus norvegicus [37]): 18.7% |
| C=CC[C@@H]1c2c(cccc2OC)CC[C@H]1NCC1CC1 (relative stereo) | > 97 | 11.5 degrees F | 10 | 46 | 21 | 0.81 | BP (Felis catus [38]): 65% |
| C=CCN[C@@H]1CCc2cccc(OC)c2[C@@H]1CC1CC1 |  | 7.1 degrees F | 32 |  |  |  |  |
